Measured values reported in publication PMC4624265 (Nuclear medicine and biology, 2015).

Tests used:
PSMA [1] = biological target: T1, PSMA (Homo sapiens, UniProt Q04609); assay: Reversibility assay; assay type: biochemical
PSMA [2] = biological target: T1, PSMA; assay: PSMA inhibition assay; assay type: biochemical
[3] = test system: mice bearing CWR22Rv1 tumor xenografts; assay: Ex vivo biodistribution in CWR22Rv1 tumor-bearing mice; conditions: indicated by insignificant bone uptake
Summary of the method: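 Male athymic NCr-nu/nu mice carried CWR22Rv1 xenografts (about 10^6 cells in 50/50 complete medium/matrigel, right shoulder), used 4–5 weeks after implantation. Under isoflurane, HPLC-purified radiotracer (35–40 μCi in saline) was given by tail vein. For blocking, 250 μg of the PSMA inhibitor in saline was given 1 h before tracer, 4 h group only. Mice were euthanized at 1 h or 4 h, n = 4. Blood was taken by cardiac puncture; organs were weighed and gamma-counted. %ID/g was calculated against standards; two-tailed t-test, p<0.05.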

T1 sequence (Q04609 whole entry): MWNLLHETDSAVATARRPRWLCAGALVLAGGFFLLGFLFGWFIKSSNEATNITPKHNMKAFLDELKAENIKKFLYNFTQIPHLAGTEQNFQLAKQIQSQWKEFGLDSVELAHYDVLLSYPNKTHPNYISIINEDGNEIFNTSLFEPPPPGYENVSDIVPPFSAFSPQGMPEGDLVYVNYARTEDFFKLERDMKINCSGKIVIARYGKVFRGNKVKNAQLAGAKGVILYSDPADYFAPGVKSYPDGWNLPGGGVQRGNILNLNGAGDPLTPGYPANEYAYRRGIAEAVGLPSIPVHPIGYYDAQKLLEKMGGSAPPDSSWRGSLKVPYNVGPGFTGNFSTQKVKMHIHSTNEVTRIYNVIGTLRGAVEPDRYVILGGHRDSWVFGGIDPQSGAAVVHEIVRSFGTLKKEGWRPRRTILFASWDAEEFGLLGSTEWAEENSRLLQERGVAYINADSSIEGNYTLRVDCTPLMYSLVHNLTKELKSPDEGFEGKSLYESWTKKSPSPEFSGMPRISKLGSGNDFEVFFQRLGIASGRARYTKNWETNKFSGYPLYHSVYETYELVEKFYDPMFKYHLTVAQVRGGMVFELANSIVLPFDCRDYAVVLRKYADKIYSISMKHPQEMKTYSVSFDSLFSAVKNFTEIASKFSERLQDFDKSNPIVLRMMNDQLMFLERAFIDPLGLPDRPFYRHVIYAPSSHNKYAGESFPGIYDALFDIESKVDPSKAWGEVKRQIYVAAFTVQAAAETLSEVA

Row | IC50 (PSMA [2]) | SMILES | Mode of binding to PSMA (PSMA [1]) | Defluorination in vivo [3]
1 | 19 nM | NCCCCCC(=O)N[C@@H](CCC(=O)N[C@H](CCCOP(=O)(O)NC(CCC(=O)O)C(=O)O)C(=O)O)C(=O)O (stereo partly drawn) [compound 3, 2-(((S)-((4R)-4-(4-(6-aminohexanamido)-4-carboxybutanamido)-4-carboxybut-oxy) (hydroxy)phosphoryl)amino)pentanedioic acid] | irreversible | 
2 |  | O=C(O)CCC(NP(=O)(O)OCCC[C@@H](NC(=O)CC[C@H](NC(=O)CCCCCNC(=O)c1ccc(F)cc1)C(=O)O)C(=O)O)C(=O)O (stereo partly drawn) [compound 5, 2-(((S)-((4R)-4-carboxy-4-(4-carboxy-4-(6-(4-fluorobenzamido)hexanamido)butanamido)butoxy)(hydroxy)phosphoryl)amino) pentanedioic acid] | irreversible | no defluorination
